Measured values: ChEMBL document CHEMBL1921735, “Antibacterial optimization of 4-aminothiazolyl analogues of the natural product GE2270 A: identification of the cycloalkylcarboxylic acids” (J Med Chem, 2011)
Converted amounts (≈) assume the structure as drawn. The source made the active and inactive calls. Unless noted, the calls are words filed in the database; no cut-off is given here.

How the values were obtained:
Enterococcus faecalis [1] = assay: Antibacterial activity against Enterococcus faecalis isolate NB04025 infected in CD1 mouse assessed as protection against bacterial infection administered immediately after infection measured on day 5; format: functional; settings: isolate NB04025, 120 h
Summary of the method: (§1)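 Mouse lethal systemic infection: ip injection of 1 × 10^8 cfu/mouse (10−100× minimal lethal dose), E. faecalis in 50% sterile rat fecal extract, S. aureus in 0.9% NaCl. Therapy by tail-vein bolus at several doses, six mice per group. Started immediately for E. faecalis; at 1 and 5 h post-inoculation for S. aureus.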

[2] = Oral bioavailability in Sprague-Dawley rat; format: ADME, organism-based; settings: in vivo
[3] = Plasma protein binding in Sprague-Dawley rat; format: ADME, cell-free; settings: read-out: PPB
Summary of the method: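 Rat plasma protein binding was determined in triplicate by rapid equilibrium dialysis. Samples were quantified by LC−MS/MS after acetonitrile precipitation with glyburide internal standard.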

[4] = Clearance in Sprague-Dawley rat at 1 mg/kg, iv bolus; format: ADME, organism-based; design: dose 1 mg/kg, route intravenous; settings: in vivo
Summary of the method: (§2)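 Male Sprague−Dawley rats (220−270 g, ~6−10 weeks) with dual jugular vein cannulae, fasted overnight and for 8 h post-dose, given iv bolus (N = 2 or 3). Blood was collected into K2EDTA tubes and plasma was obtained. Plasma was protein-precipitated with acetonitrile containing glyburide internal standard, then analysed by LC−MS/MS (C18, 0.1% formic acid water/acetonitrile gradient).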

[5] = Cmax in Sprague-Dawley rat at 25 mg/kg, iv bolus; format: ADME, organism-based; design: dose 25 mg/kg, route intravenous; settings: in vivo; summary of the method: as §2
Staphylococcus aureus [6] = assay: Bacteriostatic activity against Staphylococcus aureus ATCC 01001 infected in thigh of CD1 mouse assessed as prevention of colony formation at 80 mg/kg, ip administered 2 hrs post infection measured after 24 hrs; format: functional, organism-based; design: dose 80 mg/kg
Summary of the method: (§3)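 Female CD1 mice (21−25 g), made neutropenic with cyclophosphamide ip at 150 mg/kg (day −4) and 100 mg/kg (day −1). Left thigh infected im with 0.05 mL S. aureus ATCC 01001 (7.5 × 10^5 cfu/thigh), grown 16 h at 36 °C in cation-supplemented Mueller Hinton. Treatment given 2 h post-infection, four mice per group. At 12 or 24 h thighs were excised, homogenized in 0.9% NaCl, serially diluted and plated on blood agar for cfu.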

Staphylococcus aureus [7] = assay: Antibacterial activity against Staphylococcus aureus ATCC 01001 infected in thigh of CD1 mouse assessed as prevention of colony formation at 80 to 320 mg/kg, ip administered 2 hrs post infection measured after 24 hrs; format: functional, organism-based; summary of the method: as §3
[8] = Chemical stability of the compound in 15% v/v NaOH, 5% PEG-300, 0.9% saline, 55% v/v water at pH 7.2 to 7.8; format: physicochemical; settings: buffer
Enterococcus faecalis [9] = assay: Antibacterial activity against Enterococcus faecalis ATCC 29212 by CLSI M07-A8 method; format: functional
Summary of the method: (§4)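 Broth microdilution MIC run per CLSI M07-A8 (2009).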

[10] = Volume of distribution at steady state in Sprague-Dawley rat at 1 mg/kg, iv bolus; format: ADME, organism-based; design: dose 1 mg/kg, route intravenous; settings: in vivo, read-out: Vdss; summary of the method: as §2
Streptococcus pneumoniae = assay: Antibacterial activity against Streptococcus pneumoniae by CLSI M07-A8 method; format: functional, organism-based; summary of the method: as §4
Staphylococcus aureus [11] = assay: Antibacterial activity against Staphylococcus aureus ATCC 49951 infected in CD1 mouse assessed as protection against bacterial infection administered 5 hrs post infection measured on day 5; format: functional; summary of the method: as §1
[12] = Cmax in Sprague-Dawley rat at 1 mg/kg, iv bolus; format: ADME, organism-based; design: dose 1 mg/kg, route intravenous; settings: in vivo; summary of the method: as §2
Staphylococcus aureus [13] = assay: Antibacterial activity against methicillin-resistant Staphylococcus aureus isolate A4.018 by CLSI M07-A8 method; format: functional
[14] = Volume of distribution at steady state in Sprague-Dawley rat at 75 mg/kg, iv bolus; format: ADME, organism-based; design: dose 75 mg/kg, route intravenous; settings: in vivo, read-out: Vdss; summary of the method: as §2
[15] = Volume of distribution at steady state in Sprague-Dawley rat at 25 mg/kg, iv bolus; format: ADME, organism-based; design: dose 25 mg/kg, route intravenous; settings: in vivo, read-out: Vdss; summary of the method: as §2
Staphylococcus aureus [16] = assay: Bacteriostatic activity against Staphylococcus aureus ATCC 01001 infected in thigh of CD1 mouse assessed as prevention of colony formation at 40 mg/kg, ip administered 2 hrs post infection measured after 12 hrs; format: functional, organism-based; design: dose 40 mg/kg; summary of the method: as §3
[17] = Clearance in Sprague-Dawley rat at 75 mg/kg, iv bolus; format: ADME, organism-based; design: dose 75 mg/kg, route intravenous; settings: in vivo; summary of the method: as §2
Staphylococcus aureus [18] = assay: Antibacterial activity against Staphylococcus aureus ATCC 01001 infected in thigh of CD1 mouse assessed as prevention of colony formation at 80 to 320 mg/kg, ip administered 2 hrs post infection measured after 12 hrs; format: functional, organism-based; summary of the method: as §3
Rattus norvegicus [19] = assay: Dose normalized AUC in Sprague-Dawley rat at 25 mg/kg, iv bolus; format: ADME, organism-based; design: dose 25 mg/kg, route intravenous; settings: in vivo; summary of the method: as §2
Rattus norvegicus [20] = assay: Cmax in Sprague-Dawley rat at 75 mg/kg, iv bolus; format: ADME, organism-based; design: dose 75 mg/kg, route intravenous; settings: in vivo; summary of the method: as §2
[21] = AUC in Sprague-Dawley rat at 25 mg/kg, iv bolus; format: ADME, organism-based; design: dose 25 mg/kg, route intravenous; settings: plasma; summary of the method: as §2
Rattus norvegicus [22] = assay: Dose normalized AUC in Sprague-Dawley rat at 75 mg/kg, iv bolus; format: ADME, organism-based; design: dose 75 mg/kg, route intravenous; settings: in vivo; summary of the method: as §2
[23] = Clearance in Sprague-Dawley rat at 25 mg/kg, iv bolus; format: ADME, organism-based; design: dose 25 mg/kg, route intravenous; settings: in vivo; summary of the method: as §2
[24] = AUC in Sprague-Dawley rat at 1 mg/kg, iv bolus; format: ADME, organism-based; design: dose 1 mg/kg, route intravenous; settings: plasma; summary of the method: as §2
Rattus norvegicus [25] = assay: Dose normalized AUC in Sprague-Dawley rat at 1 mg/kg, iv bolus; format: ADME, organism-based; design: dose 1 mg/kg, route intravenous; settings: in vivo; summary of the method: as §2
[26] = AUC in Sprague-Dawley rat at 75 mg/kg, iv bolus; format: ADME, organism-based; design: dose 75 mg/kg, route intravenous; settings: plasma; summary of the method: as §2
Enterococcus faecium = assay: Antibacterial activity against Enterococcus faecium 7130724 by CLSI M07-A8 method; format: functional; summary of the method: as §4
Streptococcus pyogenes = assay: Antibacterial activity against Streptococcus pyogenes ATCC BAA-595 by CLSI M07-A8 method; format: functional; summary of the method: as §4

For `CNC(=O)C[C@@H]1NC(=O)c2csc(n2)-c2ccc(-c3nc(NC(=O)[C@H]4CC[C@H](C(=O)O)CC4)cs3)nc2-c2csc(n2)-c2csc(n2)[C@H]([C@@H](O)c2ccccc2)NC(=O)CNC(=O)c2nc(sc2COC)[C@H](C(C)C)NC(=O)c2nc1sc2C`, the ED50 (Enterococcus faecalis [1]) was 0.6 mg/kg, the bioavailability [2] was < 0.1% and the fraction unbound [3] was < 0.01. For the same compound, the clearance [4] was 6.7 mL/min/kg, the Cmax [5] was 320 µM and the Activity (Staphylococcus aureus [6]) was “Active”. For the same compound, the Activity (Staphylococcus aureus [7]) was “Active”, the Stability [8] was > 1 weeks and the MIC (Enterococcus faecalis [9]) was 0.06 µg/mL (≈ 0.048 µM). The Vd [10] was < 0.1 L/kg, the Activity (Streptococcus pneumoniae) was “Active” and the ED50 (Staphylococcus aureus [11]) was 5.2 mg/kg. For the same compound, the Cmax [12] was 5 µM, the MIC (Staphylococcus aureus [13]) was 0.125 µg/mL (≈ 0.1 µM) and the Vd [14] was < 0.1 L/kg. The Vd [15] was < 0.1 L/kg, the Activity (Staphylococcus aureus [16]) was “Active” and the clearance [17] was 0.4 mL/min/kg. For the same compound, the Activity (Staphylococcus aureus [18]) was “Active”, the AUC/dose (Rattus norvegicus [19]) was 13.7 µM·h/mg/kg and the Cmax (Rattus norvegicus [20]) was > 1000 µM. It also gave an AUC [21] of 343 µM·h, an AUC/dose (Rattus norvegicus [22]) of 38.2 µM·h/mg/kg and a clearance [23] of 1 mL/min/kg. The AUC [24] was 3 µM·h, the AUC/dose (Rattus norvegicus [25]) was 3 µM·h/mg/kg and the AUC [26] was 2860 µM·h. For the same compound, the MIC (Enterococcus faecium) was 0.06 µg/mL (≈ 0.048 µM) and the MIC (Streptococcus pyogenes) was 4 µg/mL (≈ 3.2 µM).
